Reference: ChEMBL document CHEMBL1250506, “Synthesis of novel sulfanilamide-derived 1,2,3-triazoles and their evaluation for antibacterial and antifungal activities” (2010)
Values after ≈ are worked out from the molar mass of the structure shown.

What was measured:
Assay type in all cases: functional
Pseudomonas aeruginosa = experiment: Antibacterial activity against Pseudomonas aeruginosa by twofold serial dilution technique
[1] = Antibacterial activity against Eberthella typhosa by twofold serial dilution technique
Bacillus subtilis = experiment: Antibacterial activity against Bacillus subtilis ATCC 6633 by twofold serial dilution technique
Escherichia coli = experiment: Antibacterial activity against Escherichia coli JM 109 by twofold serial dilution technique
Candida = experiment: Antifungal activity against Candida mycoderma by twofold serial dilution technique
In short: (§1)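 Two-fold serial dilution MIC in 96-well microtest plates. Test compounds from DMSO stocks, with fluconazole as reference. MIC read as the first well showing about 80% growth reduction versus the drug-free well.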

Shigella dysenteriae = experiment: Antibacterial activity against Shigella dysenteriae by twofold serial dilution technique
In short: (§2)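 MIC by two-fold broth dilution in 96-well plates following NCCLS. Compounds were dissolved in DMSO as stock, then diluted in Mueller-Hinton broth to 512 down to 0.5. Inoculum was bacterial suspension adjusted with sterile saline to 1 ×10⁵ CFU. Plates were incubated 37 °C for 24 h, with a DMSO-supplemented medium control at matching dilutions. Chloramphenicol was the reference.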

Candida albicans = experiment: Antifungal activity against Candida albicans ATCC 76615 by twofold serial dilution technique; in short: as §1
Staphylococcus aureus [2] = experiment: Antibacterial activity against methicillin-resistant Staphylococcus aureus N315 by twofold serial dilution technique; in short: as §2
Staphylococcus aureus [3] = experiment: Antibacterial activity against Staphylococcus aureus ATCC 25923 by twofold serial dilution technique

| SMILES | MIC (Pseudomonas aeruginosa) | MIC [1] | MIC (Bacillus subtilis) | MIC (Escherichia coli) | MIC (Candida) | MIC (Shigella dysenteriae) | MIC (Candida albicans) | MIC (Staphylococcus aureus [2]) | MIC (Staphylococcus aureus [3]) |
| --- | --- | --- | --- | --- | --- | --- | --- | --- | --- |
| Nc1ccc(S(=O)(=O)NCc2cn(Cc3ccc([N+](=O)[O-])cc3)nn2)cc1 | > 512 µg/mL | > 512 µg/mL | 256 µg/mL (≈ 659 µM) | > 512 µg/mL | > 512 µg/mL | > 512 µg/mL | > 512 µg/mL | 256 µg/mL (≈ 659 µM) | > 512 µg/mL |
| CCCCCn1cc(CNS(=O)(=O)c2ccc(N)cc2)nn1 | 512 µg/mL (≈ 1580 µM) | 512 µg/mL (≈ 1580 µM) | > 512 µg/mL | > 512 µg/mL | > 512 µg/mL | 512 µg/mL (≈ 1580 µM) | > 512 µg/mL | > 512 µg/mL | > 512 µg/mL |
| CCCCCCCCCCn1cc(CNS(=O)(=O)c2ccc(N)cc2)nn1 | 64 µg/mL (≈ 163 µM) | 128 µg/mL (≈ 325 µM) | 64 µg/mL (≈ 163 µM) | 512 µg/mL (≈ 1300 µM) | > 512 µg/mL | 128 µg/mL (≈ 325 µM) | > 512 µg/mL | 512 µg/mL (≈ 1300 µM) | 256 µg/mL (≈ 650 µM) |
| CCCCCCCCCCCCn1cc(CNS(=O)(=O)c2ccc(N)cc2)nn1 | 32 µg/mL (≈ 75.9 µM) | 64 µg/mL (≈ 152 µM) | 128 µg/mL (≈ 304 µM) | 64 µg/mL (≈ 152 µM) | 256 µg/mL (≈ 607 µM) | 32 µg/mL (≈ 75.9 µM) | 512 µg/mL (≈ 1210 µM) | 128 µg/mL (≈ 304 µM) | 128 µg/mL (≈ 304 µM) |
| OC(Cn1cncn1)(Cn1cncn1)c1ccc(F)cc1F [FLUCONAZOLE] |  |  |  |  | 4 µg/mL (≈ 13.1 µM) |  | 0.5 µg/mL (≈ 1.63 µM) |  |  |
| Nc1ccc(S(=O)(=O)NCc2cn(Cc3ccccc3Cl)nn2)cc1 | 512 µg/mL (≈ 1360 µM) | > 512 µg/mL | > 512 µg/mL | > 512 µg/mL | > 512 µg/mL | 512 µg/mL (≈ 1360 µM) | > 512 µg/mL | > 512 µg/mL | > 512 µg/mL |
| O=C(N[C@H](CO)[C@H](O)c1ccc([N+](=O)[O-])cc1)C(Cl)Cl [CHLORAMPHENICOL] | 8 µg/mL (≈ 24.8 µM) | 2 µg/mL (≈ 6.19 µM) | 2 µg/mL (≈ 6.19 µM) | 4 µg/mL (≈ 12.4 µM) |  | 4 µg/mL (≈ 12.4 µM) |  | 2 µg/mL (≈ 6.19 µM) | 4 µg/mL (≈ 12.4 µM) |
| CCCCCCn1cc(CNS(=O)(=O)c2ccc(N)cc2)nn1 | 256 µg/mL (≈ 759 µM) | > 512 µg/mL | 256 µg/mL (≈ 759 µM) | > 512 µg/mL | > 512 µg/mL | 256 µg/mL (≈ 759 µM) | > 512 µg/mL | 512 µg/mL (≈ 1520 µM) | 512 µg/mL (≈ 1520 µM) |
| Nc1ccc(S(=O)(=O)NCc2cn(Cc3ccc(Cl)cc3Cl)nn2)cc1 | 64 µg/mL (≈ 155 µM) | 128 µg/mL (≈ 310 µM) | 128 µg/mL (≈ 310 µM) | 128 µg/mL (≈ 310 µM) | 512 µg/mL (≈ 1240 µM) | 32 µg/mL (≈ 77.6 µM) | 512 µg/mL (≈ 1240 µM) | 128 µg/mL (≈ 310 µM) | 64 µg/mL (≈ 155 µM) |
